# Active and inactive are the calls of the source.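 Rule for the calls, unless noted: active = fluorescence slope higher than the sample average by over 3 SD (cut at about -0.22 in these data, passing the limit was not always enough); inactive = the rest.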
# Key:
# [1] = inhibitors of TNFa-induced NFkB p65 translocation, primary screen, imaging, HUVEC, MLSMR starter and 10KST1 sets (AID 438;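 active = inhibition above 20% together with a positive visual image hit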;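 note: compound added about 3h40 before a 20 min TNFalpha stimulation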;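 for inhibition: signal is the nuclear over cytoplasmic p65 intensity ratio per well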); conditions: HUVEC TNFa-induced p65 nuclear translocation; cell count: measured here: nuclei count (cytotoxicity indicator), at 2.08 µM; inhibition: at 2 µM, stronger effect = higher value, 0% TNFa-plus-vehicle, 100% no-TNFa wells
# [2] = reduction of polyQ htt aggregates in cells – imaging, exon1htt(103Q)mCFP cells, high-content imaging, primary screen (AID 483;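 active = visual image review flags a hit and inhibition of aggregation exceeds 20%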;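 note: compound exposure lasted 3 days before fixation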;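 for nuclei count: percent of the per-plate median nuclei count of sample wells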); conditions: exon1htt(103Q)mCFP cell line, aggregate imaging, at 2 µM; inhibition of aggregation: stronger effect = higher value; nuclei count: measured here: cell count, toxicity
# [3] = endothelial E-selectin expression blockers – imaging, HUVEC, immunofluorescence, MLSMR starter and 10KST1 sets, primary screen (AID 487;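 active = visually confirmed hit in the image check and inhibition above 20%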;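 for inhibition: signal is fraction of cell area covered by stained E-selectin grains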;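 for nuclei count: 100% = median nuclei count of all wells on the same plate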); conditions: HUVEC TNFalpha-induced E-selectin immunofluorescence imaging, at 2 µM; inhibition: stronger effect = higher value; nuclei count: measured here: cell number, toxicity
# [4] = target: Voltage-gated potassium channel subunit beta-2 (Rattus norvegicus) (UniProt P62483); test: inhibitors of rat Kvbeta2 reductase activity – biochemical, NADPH fluorescence, primary screen (AID 622); conditions: recombinant KvBeta, 4-cyanobenzaldehyde reduction, at 10 µM, stronger effect = higher value;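 note: slope of raw intensity against log time taken from 70 to 1610 s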
# [5] = target: Voltage-gated potassium channel subunit beta-2 (Rattus norvegicus) (UniProt P62483); test: enhancers of rat Kvbeta2 NADPH turnover – biochemical, NADPH fluorescence, primary screen (AID 623;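 active = NADPH fluorescence slope more negative than the mean of all samples by about 3 SD, 99.7% confidence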;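 note: fluorescence intensity change per second fitted from 20 to 320 s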); conditions: Recombinant KvBeta, NADPH fluorescence decrease slope, 10 min; at 10 µM; stronger effect = lower value
# [6] = target: Muscarinic acetylcholine receptor M4 (Homo sapiens) (UniProt P08173); test: M4-linked GIRK flux change, two-sided – cell-based, HEK293 M4/GIRK, thallium flux, BTC-AM, M4 allosteric agonist project, primary screen (AID 625;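 active = fluorescence slope after compound addition differing from the mean of all tested samples at 99.7% confidence, mostly higher but some lower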;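 note: thallium influx through GIRK channels coupled to M4 in HEK293 cells with BTC-AM dye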); conditions: at 10 µM, actives lie on both sides
# Outline: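 Assay system: HEK293 cells with M4 receptor and GIRK channels / Controls: carbachol and DMSO controls / Schedule: 1 h dye loading, 2 min kinetic read / Technique: kinetic fluorescence with BTC-AM dye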
# [7] = blockers of RIG-like receptor reporter activation – cell-based, Sendai virus stimulus, luciferase, 10K MLSCN set, TLR/RLR signaling modifier project, primary screen (AID 602276;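 active = inhibition at or above 50% at 10 µM; inactive = inhibition below 50%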;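 note: firefly luciferase from ISG56 promoter only with Renilla not read in this screen; 0% = Sendai virus plus DMSO and 100% = medium plus DMSO without virus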); conditions: HEK293 RL24 IRF3 luciferase reporter, at 10 µM, stronger effect = higher value
# [8] = TLR3 IRF3 reporter activation blockers – cell-based, poly I:C stimulus, luciferase, 10K MLSCN set, primary screen (AID 602277;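 active = inhibition of the reporter signal at or above 50%; inactive = inhibition below 50%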); conditions: HEK293-TLR3 RL24 IRF3 luciferase reporter, at 10 µM, stronger effect = higher value
# Sequence of Voltage-gated potassium channel subunit beta-2 (Rattus norvegicus) (P62483 whole entry, looked up): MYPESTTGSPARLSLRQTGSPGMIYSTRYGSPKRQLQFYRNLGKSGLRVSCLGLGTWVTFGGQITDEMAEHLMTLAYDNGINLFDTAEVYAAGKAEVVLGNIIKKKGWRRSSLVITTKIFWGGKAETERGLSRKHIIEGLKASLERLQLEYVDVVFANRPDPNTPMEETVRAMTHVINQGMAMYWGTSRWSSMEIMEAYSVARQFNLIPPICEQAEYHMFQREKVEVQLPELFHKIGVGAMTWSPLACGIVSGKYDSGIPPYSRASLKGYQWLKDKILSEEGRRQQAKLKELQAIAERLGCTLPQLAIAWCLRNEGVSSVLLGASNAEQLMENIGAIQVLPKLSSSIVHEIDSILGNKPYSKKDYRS
# Sequence of Muscarinic acetylcholine receptor M4 (Homo sapiens) (P08173 whole entry, looked up): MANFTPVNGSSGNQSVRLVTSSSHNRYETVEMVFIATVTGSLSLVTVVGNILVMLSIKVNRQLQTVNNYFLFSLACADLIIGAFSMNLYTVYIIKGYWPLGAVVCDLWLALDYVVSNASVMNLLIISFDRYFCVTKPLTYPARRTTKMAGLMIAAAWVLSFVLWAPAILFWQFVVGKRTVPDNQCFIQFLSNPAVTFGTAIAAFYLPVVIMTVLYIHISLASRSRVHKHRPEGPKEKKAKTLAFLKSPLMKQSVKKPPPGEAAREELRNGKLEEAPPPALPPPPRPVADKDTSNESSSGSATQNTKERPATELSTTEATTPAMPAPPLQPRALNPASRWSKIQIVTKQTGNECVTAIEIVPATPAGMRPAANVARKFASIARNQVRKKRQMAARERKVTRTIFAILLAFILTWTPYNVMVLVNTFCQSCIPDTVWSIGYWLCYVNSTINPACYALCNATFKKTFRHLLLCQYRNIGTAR
Structure (SMILES),cell count [1],inhibition [1],inhibition of aggregation [2],nuclei count [2] [%],inhibition [3],nuclei count [3] [%],fluorescence slope [4],NADPH fluorescence slope [5],fluorescence slope [6],inhibition [7],inhibition [8]
Cc1csc(NC(=O)c2sc3nc(-c4cccs4)ccc3c2N)n1,340,-1.9% (inactive),30.2% (inactive),68.7,-5.9% (inactive),90.5,-0.0131 (active),2.9e-06 (inactive),0.0189 (active),-19.2% (inactive),-115% (inactive)
Cc1cccc(N(C)C(=O)c2coc(=O)c3ccccc23)c1,199,-0.8% (inactive),-9.3% (inactive),105,-1.9% (inactive),104,-0.563 (inactive),1.4e-05 (inactive),0.00467 (inactive),14.1% (inactive),26.6% (inactive)
CCn1cc(C(=O)NCCN(C)CCc2ccccc2)c(=O)c2cc(S(=O)(=O)N(C)C)ccc21,543,-20.4% (inactive),-8.6% (inactive),118,-10.5% (inactive),110,-0.494 (inactive),0.0002 (inactive),0.00668 (inactive),14% (inactive),18.4% (inactive)
Cc1nc(NCCNC(=O)c2ccco2)c2c(C)c(C)sc2n1,803,-4.2% (inactive),-8.7% (inactive),136,-34.1% (inactive),117,-0.548 (inactive),1.6e-05 (inactive),0.00498 (inactive),12.1% (inactive),6.83% (inactive)
O=C(CS(=O)(=O)Cc1ccccc1)Nc1nc2ccccc2s1,425,-4% (inactive),8.1% (inactive),82.8,13.1% (inactive),97,-0.487 (inactive),-3.1e-05 (inactive),0.00544 (inactive),10.2% (inactive),23.6% (inactive)
O=C(NCCN1CCCC1)C1COc2ccccc2O1 (centres undefined),511,-0.5% (inactive),-4.3% (inactive),73.8,-28.7% (inactive),100,-0.587 (inactive),-3.1e-05 (inactive),0.0064 (inactive),1.21% (inactive),11.8% (inactive)
Cc1ncoc1C(=O)Nc1cccc(Cl)c1C,540,-14.2% (inactive),52.7% (active),56.4,-38.5% (inactive),116,-0.302 (inactive),8.7e-06 (inactive),0.00599 (inactive),-22.6% (inactive),-46.1% (inactive)
CCCC(C(=O)NCc1ccco1)N(C(=O)CNS(=O)(=O)c1ccc(Cl)cc1)C1CCCC1 (centres undefined),387,-0.7% (inactive),-2.5% (inactive),110,-210% (inactive),111,-0.522 (inactive),-1.1e-05 (inactive),0.00544 (inactive),24.7% (inactive),25.7% (inactive)
Cc1nc(N2CCOCC2)[nH]c(=O)c1CCC(C)C,417,-3.4% (inactive),6.3% (inactive),107,28.7% (inactive),57.6,-0.4 (inactive),2.6e-05 (inactive),0.0057 (inactive),15.6% (inactive),21.2% (inactive)
COCCOc1nc2ccccc2nc1C,351,5.2% (inactive),8.5% (inactive),87.8,-5.9% (inactive),104,-0.615 (inactive),-2.4e-05 (inactive),0.00668 (inactive),16.4% (inactive),2.62% (inactive)
CC(C)Oc1ccc(C2C(C(=O)c3ccco3)=C(O)C(=O)N2CCCN(C)C)cc1 (centres undefined),694,-5.2% (inactive),17.7% (inactive),80.9,-16.4% (inactive),112,-0.476 (inactive),-0.000237 (inactive),0.00376 (inactive),13.1% (inactive),8.15% (inactive)
Cc1cc(SCC(N)=O)nc(SCC(=O)c2ccccc2)n1,584,-3.3% (inactive),-8.2% (inactive),105,16.8% (inactive),91.6,-0.585 (inactive),-5.2e-05 (inactive),0.00307 (inactive),10.5% (inactive),21% (inactive)
CCc1ccccc1N=C1SCC(=O)N1C,368,-8.5% (inactive),19.1% (inactive),69.3,-50.2% (inactive),111,-0.412 (inactive),7.8e-05 (inactive),0.00583 (inactive),6.15% (inactive),13.2% (inactive)
CCN1CCN(Cc2ccccc2NC(=O)Nc2ccc(C)cc2)CC1,258,-3.1% (inactive),21.9% (inactive),41.1,-23.4% (inactive),94,-0.487 (inactive),-6.3e-07 (inactive),0.00496 (inactive),-27.3% (inactive),-69.1% (inactive)

# Reference: PubChem BioAssay
